Legend:
[1] = Mean residence time in Sprague-Dawley rat at 2.5 mg/kg, iv by LC-MS/MS method; type: ADME, organism-based; parameters: dose 2.5 mg/kg, route intravenous; conditions: in vivo
Method in brief: (§1)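 Male Sprague−Dawley rats given a single 2.5 mg/kg iv dose; one formulation was DMF/PG/water (2:4:4), 0.2 μ filtered. Blood drawn from 0.08 to 48 h. Plasma assayed by LC-MS/MS with linear range 0.78−400 ng/mL.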

[2] = Plasma clearance in Sprague-Dawley rat at 2.5 mg/kg, iv by LC-MS/MS method; type: ADME, organism-based; parameters: dose 2.5 mg/kg, route intravenous; method in brief: as §1
[3] = Cmax in Sprague-Dawley rat at 2.5 mg/kg, iv by LC-MS/MS method; type: ADME, organism-based; parameters: dose 2.5 mg/kg, route intravenous; conditions: in vivo; method in brief: as §1
Syrian golden hamster [4] = assay: Reduction in body weight in high fructose and high-fat diet fed dyslipidemic Syrian golden hamster model at 10 mg/kg/day, po for 7 days; type: functional, Mesocricetus auratus; parameters: scale not given: the % may be the effect or the level left
Method in brief: (§2)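 HFD-fed Syrian golden hamsters, six per group, fed a high-fructose diet. Oral dosing in 1% gum acacia for 7 days. Sham group received vehicle. Plasma TG was measured and body weight tracked. Results given as % change versus HFD control.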

Syrian golden hamster [5] = assay: Antidyslipidemic activity in high fructose and high-fat diet fed dyslipidemic Syrian golden hamster model assessed as increase in lipoprotein lipase level at 100 mg/kg/day, po for 7 days; type: functional, Mesocricetus auratus
Method in brief: (§3)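 Syrian golden hamsters fed high-fructose high-fat diet; oral dosing in 1% gum acacia at 10, 30, 100 mg/kg (or 25 mg/kg) for 7 days, sham control given vehicle; plasma TG, cholesterol, LDL-C, HDL-C, glycerol and NEFA (kits), lipoprotein lipase activity and body weight; % change versus HFD control, six hamsters per group.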

Syrian golden hamster [6] = assay: Antidyslipidemic activity in high fructose and high-fat diet fed dyslipidemic Syrian golden hamster model assessed as increase in HDL-cholesterol level at 100 mg/kg/day, po for 7 days; type: functional, Mesocricetus auratus; method in brief: as §3
Syrian golden hamster [7] = assay: Antidyslipidemic activity in high fructose and high-fat diet fed dyslipidemic Syrian golden hamster model assessed as reduction in NEFA level at 100 mg/kg/day, po for 7 days; type: functional, Mesocricetus auratus; parameters: scale not given: the % may be the effect or the level left; method in brief: as §3
Syrian golden hamster [8] = assay: Antidyslipidemic activity in high fructose and high-fat diet fed dyslipidemic Syrian golden hamster model assessed as reduction in cholesterol level at 100 mg/kg/day, po for 7 days; type: functional, Mesocricetus auratus; parameters: scale not given: the % may be the effect or the level left; method in brief: as §3
Syrian golden hamster [9] = assay: Antidyslipidemic activity in high fructose and high-fat diet fed dyslipidemic Syrian golden hamster model assessed as increase in HDL-cholesterol level at 30 mg/kg/day, po for 7 day, po; type: functional, Mesocricetus auratus; method in brief: as §3
Syrian golden hamster [10] = assay: Antidyslipidemic activity in high fructose and high-fat diet fed dyslipidemic Syrian golden hamster model assessed as increase in HDL-cholesterol level at 10 mg/kg/day, po for 7 day, po; type: functional, Mesocricetus auratus; method in brief: as §3
Syrian golden hamster [11] = assay: Antidyslipidemic activity in high fructose and high-fat diet fed dyslipidemic Syrian golden hamster model assessed as reduction in NEFA level at 10 mg/kg/day, po for 7 day, po; type: functional, Mesocricetus auratus; parameters: scale not given: the % may be the effect or the level left; method in brief: as §3
Syrian golden hamster [12] = assay: Antidyslipidemic activity in high fructose and high-fat diet fed dyslipidemic Syrian golden hamster model assessed as reduction in glycerol level at 10 mg/kg/day, po for 7 day, po; type: functional, Mesocricetus auratus; parameters: scale not given: the % may be the effect or the level left; method in brief: as §3
Syrian golden hamster [13] = assay: Antidyslipidemic activity in high fructose and high-fat diet fed dyslipidemic Syrian golden hamster model assessed as reduction in LDL-cholesterol level at 10 to 100 mg/kg/day for 7 days; type: functional, organism-based; conditions: Mesocricetus auratus; method in brief: as §3
Syrian golden hamster [14] = assay: Antidyslipidemic activity in high fructose and high-fat diet fed dyslipidemic Syrian golden hamster model assessed as reduction in cholesterol level at 10 to 100 mg/kg/day for 7 days; type: functional, organism-based; conditions: Mesocricetus auratus; method in brief: as §3
Syrian golden hamster [15] = assay: Antidyslipidemic activity in high fructose and high-fat diet fed dyslipidemic Syrian golden hamster model assessed as reduction in cholesterol level at 25 mg/kg/day for 7 days; type: functional, Mesocricetus auratus; parameters: scale not given: the % may be the effect or the level left
Syrian golden hamster [16] = assay: Antidyslipidemic activity in high fructose and high-fat diet fed dyslipidemic Syrian golden hamster model assessed as reduction in triglyceride level at 25 mg/kg/day for 7 days; type: functional, Mesocricetus auratus; parameters: scale not given: the % may be the effect or the level left; method in brief: as §2
Mus musculus [17] = assay: Antidiabetic activity in diabetic C57BL/KsJ db/db mouse model assessed as improvement in glucose tolerance in hyperglycemia at 100 mg/kg, po measured 2 hrs post dose; type: functional
Mus musculus [18] = assay: Antidiabetic activity in diabetic C57BL/KsJ db/db mouse model assessed as improvement in glucose tolerance in hyperglycemia at 3 mg/kg, po measured 2 hrs post dose; type: functional
Mus musculus [19] = assay: Antidiabetic activity in diabetic C57BL/KsJ db/db mouse model assessed as improvement in glucose tolerance in hyperglycemia at 1 mg/kg, po measured 2 hrs post dose; type: functional
Mus musculus [20] = assay: Antidyslipidemic activity in diabetic C57BL/KsJ db/db mouse model assessed as increase in plasma HDL-C/cholesterol ratio at 25 mg/kg, po qd for 10 days; type: functional
Method in brief: (§4)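 db/db mice (blood glucose 200−350, TG 170−250, cholesterol 170−250, HDL-C 32−40 mg/dL) dosed orally at 25 mg/kg daily for 10 days; retro-orbital blood taken on day 11 for plasma TG, cholesterol and HDL-C (and HDL-C/CHOL ratio); mean % change versus vehicle control, 5 mice per group; Student t test.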

Mus musculus [21] = assay: Antidyslipidemic activity in diabetic C57BL/KsJ db/db mouse model assessed as reduction in plasma cholesterol level at 25 mg/kg, po qd for 10 days; type: functional; parameters: scale not given: the % may be the effect or the level left; method in brief: as §4
Mus musculus [22] = assay: Antidyslipidemic activity in diabetic C57BL/KsJ db/db mouse model assessed as reduction in plasma triglyceride level at 25 mg/kg, po qd for 10 days; type: functional; parameters: scale not given: the % may be the effect or the level left; method in brief: as §4
Mus musculus [23] = assay: Antihyperglycemic activity in diabetic C57BL/KsJ db/db mouse model assessed as improvement in glucose tolerance in hyperglycemia at 25 mg/kg, po qd for 10 days; type: functional
Method in brief: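 Male/female C57BL/KsJ db/db mice, 12−18 weeks, 40−50 g, selected for glucose 200−350 mg/dL. Oral dosing daily for 10 days. OGTT on day 10 after an overnight fast: compound at −30 min, then 3 g/kg oral glucose at 0 min. Glucose read at 30, 60, 90 and 120 min. AUC taken versus vehicle, 5 mice per group.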

Mus musculus [24] = assay: Antihyperglycemic activity in diabetic C57BL/KsJ db/db mouse model assessed as reduction in hyperglycemia at 25 mg/kg, po qd for 10 days; type: functional; parameters: scale not given: the % may be the effect or the level left
Method in brief: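 db/db mice (C57BL/KsJ, 12−18 weeks, 40−50 g, glucose 200−350 mg/dL), housed at 23 ± 2.0 °C on a 12 h light cycle. Oral dosing daily for 10 days. Blood glucose checked each morning through day 9. Body weight recorded daily from day 1 to day 10. Mean % change versus vehicle, 5 mice per group; Student t test.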

[25] = Oral bioavailability in Sprague-Dawley rat at 25 mg/kg by LC-MS/MS method; type: ADME, organism-based; conditions: in vivo
Method in brief: (§5)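 Male Sprague−Dawley rats given a single 25 mg/kg oral dose (aqueous 0.5% methyl cellulose suspension for one compound). Blood drawn from 0.08 to 48 h. LC-MS/MS, linear range 0.78−400 ng/mL.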

[26] = Elimination half life in Sprague-Dawley rat at 25 mg/kg, po by LC-MS/MS method; type: ADME, organism-based; parameters: dose 25 mg/kg, route oral; conditions: in vivo, read-out: beta t1/2 (converted); method in brief: as §5
[27] = Volume of distribution in Sprague-Dawley rat at 2.5 mg/kg, iv by LC-MS/MS method; type: ADME, organism-based; parameters: dose 2.5 mg/kg, route intravenous; conditions: in vivo; method in brief: as §1
Mus musculus [28] = assay: Antidiabetic activity in diabetic C57BL/KsJ db/db mouse model assessed as reduction in postprandial glucose level in hyperglycemia at 50 mg/kg, po measured 2 hrs post dose; parameters: scale not given: the % may be the effect or the level left

MRT [1]: 13.5 h | clearance [2]: 62 mL/min/kg | Cmax [3]: 523 ng/mL | bioavailability [25]: 27% | half-life [26]: 19.8 h | Vd [27]: 50.3 L/kg
Compound: CC(C)(C)NC[C@H](O)COc1ccc2c(=O)cc(-c3cc(OCc4ccccc4)cc(OCc4ccccc4)c3)oc2c1
Activity (Syrian golden hamster [4]): 7.38% | Activity (Syrian golden hamster [5]): 69.7% | Activity (Syrian golden hamster [6]): 27.9% | Activity (Syrian golden hamster [7]): 59.1% | Activity (Syrian golden hamster [8]): 50.7% | Activity (Syrian golden hamster [9]): 21% | Activity (Syrian golden hamster [10]): 9.37% | Activity (Syrian golden hamster [11]): 13.1% | Activity (Syrian golden hamster [12]): 14.4% | Activity (Syrian golden hamster [13]): Dose-dependent effect | Activity (Syrian golden hamster [14]): Dose-dependent effect | Activity (Syrian golden hamster [15]): 24.4% | Activity (Syrian golden hamster [16]): 34.7% | Activity (Mus musculus [17]): 59.4% | Activity (Mus musculus [18]): 35.1% | Activity (Mus musculus [19]): 21.46% | Percent increase in HDL-C/cholesterol ratio vs vehicle (Mus musculus [20]): 92.5 | Activity (Mus musculus [21]): 30.7% | Activity (Mus musculus [22]): 27.4% | Activity (Mus musculus [23]): 38.8% | Activity (Mus musculus [24]): 55.4% | Activity (Mus musculus [28]): 39.1%

— ChEMBL document CHEMBL2169868, “Flavone-based novel antidiabetic and antidyslipidemic agents” (J Med Chem, 2012)
